The inhibition in vivo is the drop in the measured response relative to a control, in per cent. A word on the ED50: it is the midpoint of the dose-response relation.

Common to all, as to format: functional
In assay [1] the test system is Mus musculus. Description: Antiinflammatory activity in mouse assessed as inhibition of xylene-induced ear edema at 40 mg/kg, po. Summed up:
(§1)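 Male and female Kunming mice (20–26 g) given the test substance by the oral route at 40 mg/kg. Percent inhibition was scored in the xylene-induced ear edema model (anti-inflammatory) or the acetic acid-induced writhing model (analgesic).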

The test system of assay [2] is Mus musculus. As to the kind of experiment: Analgesic activity in Kunming mouse assessed as inhibition of acetic acid-induced writhing response at 40 mg/kg, po. Put shortly: as §1
On the technique in general: Writhing tests count abdominal constrictions after an irritant is injected.

The subject of assay [3] is Mus musculus. Description: Antiinflammatory activity in orally dosed mouse assessed as inhibition of xylene-induced ear edema. Conditions: po. Put shortly:
(§2)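 Male and female Kunming mice (20–26 g) dosed orally. ED50 was determined in the xylene-induced ear edema model (anti-inflammatory) or the acetic acid-induced writhing model (analgesic).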

For assay [4], the system named is Mus musculus. Description: Analgesic activity in orally dosed Kunming mouse assessed as inhibition of acetic acid-induced writhing response. Conditions: po. Put shortly:
as §2

A further assay has as its system Rattus norvegicus. Description: Antiinflammatory activity in rat assessed as inhibition of carrageenan-induced paw edema. (In general: The carrageenan paw model is a standard test of acute inflammation.)

With `CN1CCN(C(=O)c2cc(-c3ccc(F)cc3F)ccc2OC(=O)c2ccccc2)CC1`, the inhibition in vivo at 40 mg/kg in the assay on Mus musculus [1] is 27.5%; in the assay on Mus musculus [2] it was 88.3%.
For the compound `CC(=O)Oc1ccc(-c2ccc(F)cc2F)cc1C(=O)O`, the inhibition in vivo at 40 mg/kg came to 13.7% with Mus musculus [1] and 0% with Mus musculus [2].
`O=C(Oc1ccc(-c2ccc(F)cc2F)cc1C(=O)O)c1ccccc1`: the values for the inhibition in vivo at 40 mg/kg in the assay with Mus musculus [1] and in the assay with Mus musculus [2] were 16.1% and 7.97%, respectively.
As to `CC(=O)Oc1ccc(-c2ccc(F)cc2F)cc1C(=O)Nc1cc(C)ccc1C`, the inhibition in vivo at 40 mg/kg came out at 22% in the assay on Mus musculus [1] and 13.2% in the assay on Mus musculus [2].
With `Cc1ccccc1NC(=O)c1cc(-c2ccc(F)cc2F)ccc1OC(=O)c1ccccc1`, the inhibition in vivo at 40 mg/kg with Mus musculus [1] was determined as 21.4%; with Mus musculus [2], 20.8%.
For `CCN(CC)C(=O)c1cc(-c2ccc(F)cc2F)ccc1OC(=O)c1ccccc1`, in the assay with Mus musculus [3], the ED50 was determined as 25.7 mg/kg. The inhibition in vivo at 40 mg/kg in the assay with Mus musculus [1] was determined as 65.2%; in the assay with Mus musculus [2], 0%.
On to `CC(=O)Oc1ccc(-c2ccc(F)cc2F)cc1C(=O)NN1CCOCC1`, for which the inhibition in vivo at 40 mg/kg amounted to 0% with Mus musculus [1] and 28.5% with Mus musculus [2].
On to `CNC(=O)c1cc(-c2ccc(F)cc2F)ccc1OC(=O)c1ccccc1`, for which the ED50 was determined as 24.2 mg/kg in the assay with Mus musculus [3] and 43.8 mg/kg in the assay with Mus musculus [4]. For the same compound, the inhibition in vivo at 40 mg/kg in the assay with Mus musculus [1] came out at 68.9%; in the assay with Mus musculus [2] it was 47.5%.
Take `O=C(Oc1ccc(-c2ccc(F)cc2F)cc1C(=O)Nc1ccccc1)c1ccccc1`: the values for the inhibition in vivo at 40 mg/kg with Mus musculus [1] and in the assay on Mus musculus [2] were 19.8% and 5.57%, respectively.
With `CC(=O)Oc1ccc(-c2ccc(F)cc2F)cc1C(=O)Nc1ccccc1Cl`, the results for the inhibition in vivo at 40 mg/kg with Mus musculus [1] and in the assay with Mus musculus [2] were 41.4% and 11.7%, respectively.
`CC(=O)Oc1ccc(-c2ccc(F)cc2F)cc1C(=O)Nc1ccc(Cl)cc1`: the inhibition in vivo at 40 mg/kg stood at 0% in the assay on Mus musculus [1] and 29.9% in the assay with Mus musculus [2].
As to `CC(=O)Oc1ccc(-c2ccc(F)cc2F)cc1C(=O)Nc1ccccc1C`, the inhibition in vivo at 40 mg/kg was found to be 19.6% in the assay with Mus musculus [1] and 12.3% in the assay with Mus musculus [2].
In the same order, the values of `CC(=O)Oc1ccc(-c2ccc(F)cc2F)cc1C(=O)Nc1ccc(C)cc1` are 36.4% and 31%.
Consider `CC(=O)Oc1ccc(-c2ccc(F)cc2F)cc1C(=O)NCc1ccccc1`, for which the figures for the inhibition in vivo at 40 mg/kg in the assay with Mus musculus [1] and in the assay with Mus musculus [2] were 34.1% and 16.6%, respectively.
On to `CCNC(=O)c1cc(-c2ccc(F)cc2F)ccc1OC(C)=O`, for which the inhibition in vivo at 40 mg/kg in the assay with Mus musculus [1] came to 5.38%; in the assay with Mus musculus [2], 23.9%.
As to `CC(=O)Oc1ccc(-c2ccc(F)cc2F)cc1C(=O)NC1CCCCC1`, the inhibition in vivo at 40 mg/kg in the assay with Mus musculus [1] came out at 0%; in the assay with Mus musculus [2] it was 15.6%.
In the same order, the values of `CC(=O)Oc1ccc(-c2ccc(F)cc2F)cc1C(=O)Nc1ccccc1` are 23.2% and 8.9%.
For `CC(=O)Oc1ccc(-c2ccc(F)cc2F)cc1C(=O)Nc1cccc(C)c1`, the inhibition in vivo at 40 mg/kg with Mus musculus [1] was found to be 12.8%; in the assay on Mus musculus [2], 19%.
In the same order, the values of `CNC(=O)c1cc(-c2ccc(F)cc2F)ccc1OC(C)=O` are 48.8% and 29.9%.
On to `O=C(O)c1cc(-c2ccc(F)cc2F)ccc1O` [DIFLUNISAL], for which the ED50 in the assay with Rattus norvegicus worked out at 59.6 mg/kg. The results for the inhibition in vivo at 40 mg/kg with Mus musculus [1] and in the assay with Mus musculus [2] were 39.9% and 8.33%, respectively.

Values taken from ChEMBL document CHEMBL1154511, “Synthesis and biological evaluation of amide derivatives of diflunisal as potential anti-inflammatory agents” (2009).
